Results on 3 compounds are retold here after publication PMC4273560 (Neurobiology of disease, 2014).

Entries after “also recorded” stand apart in the source; their conditions may differ. Ends that are not written are not given here. Peptide text beside a SMILES is read from it. * marks the point of attachment. FITC = O=C1OC2(c3ccc(O)cc3Oc3cc(O)ccc32)c2ccc(NC(=S)*)cc21

Series [1] deals with T1, JAM-A (Mus musculus, UniProt O88792).
T1 sequence (O88792 27-300): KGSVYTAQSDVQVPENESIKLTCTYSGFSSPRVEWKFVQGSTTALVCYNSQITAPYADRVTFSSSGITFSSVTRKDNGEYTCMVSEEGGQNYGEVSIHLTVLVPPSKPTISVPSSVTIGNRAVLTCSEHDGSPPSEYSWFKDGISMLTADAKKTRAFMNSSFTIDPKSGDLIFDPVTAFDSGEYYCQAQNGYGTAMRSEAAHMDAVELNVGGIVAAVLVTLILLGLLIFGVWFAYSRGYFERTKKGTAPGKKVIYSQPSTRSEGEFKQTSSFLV
The series can be described thus: Cell-based ELISA, JAM-A surface expression on mBMEC. The note with it: CCL2 100 ng/ml; 2 and 24 h; p < 0.001. Background: In an ELISA, binding on a coated surface is turned into a signal by an enzyme label.

Series [2] has as its system ICAM-1. The series can be described thus: Cell-based ELISA, ICAM-1 surface expression on mBMEC. The settings on record: CCL2 100 ng/ml. Set-up: species or system mouse.
Series [3] addresses T1, JAM-A. The settings on record: brain endothelial cells; ref Stamatovic et al., 2012; cited from earlier work.
The target in series [4] is T1, JAM-A. The format is binding. In short, it runs like this:
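mBMEC (first passage) plated in 96-well plates and incubated with a constant level of FITC-labelled peptide plus increasing unlabelled peptide. Cells washed 3× and fixed in 4% paraformaldehyde for 15 min at room temperature. Fluorescence read on a plate reader. Percent inhibition plotted against concentration and IC50 read from the curve. Three independent experiments.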

The next series deals with mBMEC monolayers. The series is described as follows: In vitro permeability of mBMEC monolayers to inulin. The format is cell-based, mouse. The note with it: JAM-Ap 0.1–1000 μg/ml, 0–72 h.
For another series, the system named is mBMEC. The series is classed as cell-based, mouse. The settings on record: 12 h.
The subject of a further series is BBB, FITC-inulin. The note with it: mouse, in vivo.
The subject of series [5] is neutrophils and monocytes in blood. The note with it: mouse, in vivo.
The nature of series [6]: Physiological variables of mice before, during and 6 hrs after tMCAO. The settings on record: ip injection, n = 10. The series is classed as in vivo, mouse.
For series [7], the system named is ICAM-1. The series can be described thus: Cross binding of JAM-Ap-FITC to ICAM-1. The arrangement: species or system mouse. The settings on record: increasing concentrations of anti-ICAM-1 antibody; presence and absence of JAM-A. In outline:
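bEnd.3 JAM-A-knockdown cells (stable shRNA) and JAM-A-expressing mBMEC in 96-well plates were primed with IL-1β plus TNF-α for 6 h or OGD/reoxygenation for 24 h in DMEM. They then received FITC-peptide with or without increasing anti-ICAM-1 antibody in D-PBS for 30 min at 4 °C. Cells washed 3×, fixed in 4% paraformaldehyde, and fluorescence read. FITC-scrambled peptide served as control.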

Another series deals with CD31 + brain microvessel. The note with it: mouse, in vivo.

As for CCL2: chemokine CCL2 (PeproTech), the “cell surface (apical) expression of JAM-A” value in the series with JAM-A [1] was “increased apical membrane JAM-A expression; also recorded: an increase in cell surface (apical) expression of JAM-A”. In addition, the ICAM-1 surface expression result with ICAM-1 [2] is reported as “surface expression was also increased; also recorded: A similar degree of surface accumulation”. Further, the JAM-A relocalization entry with JAM-A [3] was “JAM-A became relocalized from the lateral to the apical membrane of brain endothelial cells”.
For orientation: IC50 means the concentration at which inhibition is half-maximal. With NPKSTRAFSNDDYVLNPTTG [JAM-Ap], the IC50 at JAM-A [4] was 0.025 µM. Besides, the “effect on barrier permeability to inulin (5 kDa), in vitro” value in the series with mBMEC monolayers is reported as “no effect on barrier permeability to inulin”. Also, the “cell viability after treatment” value in the series on mBMEC was more than 99%. Moreover, the “BBB permeability in control mice” value in the series on BBB, FITC-inulin is “no effect on permeability”. In series [5], the “blood MO (monocytes)” value is 3.95 10^8 and the “blood PMN” value is reported as 0.99 10^9/l. In series [6] (15 min MCAO), the Glucose worked out at 142 ± 6 g/dL, the PCO2 stood at 34±2, the PO2 worked out at 110±7 and the pH is listed as 7.32±0.012. The compound also had a rCBF in series [6] (15 min MCAO) of 13±2%. In [6] (6 hr post-tMCAO), this compound gave a Glucose of 128 ± 9 g/dL, a PCO2 of 36±1, a PO2 of 115±10 and a pH of 7.36±0.018. The rCBF in series [6] (6 hr post-tMCAO) stood at 100±1%. In addition, in [6] (before), the Glucose was 135 ± 3 g/dL, the PCO2 is given as 32±2, the PO2 is reported as 123±5 and the pH is on record as 7.36±0.03. Moreover, the rCBF in [6] (before) stood at 100±0%.
As to `CC(C)C[C@H](NC(=O)[C@@H](NC(=O)[C@H](Cc1ccc(O)cc1)NC(=O)[C@H](CC(=O)O)NC(=O)[C@H](CC(=O)O)NC(=O)[C@H](CC(N)=O)NC(=O)[C@H](CO)NC(=O)[C@H](Cc1ccccc1)NC(=O)[C@H](C)NC(=O)[C@H](CCCNC(=N)N)NC(=O)[C@@H](NC(=O)[C@H](CO)NC(=O)[C@H](CCCCNC(=S)Nc1ccc2c(c1)C(=O)OC21c2ccc(O)cc2Oc2cc(O)ccc21)NC(=O)[C@@H]1CCCN1C(=O)[C@@H](N)CC(N)=O)[C@@H](C)O)C(C)C)C(=O)N[C@@H](CC(N)=O)C(=O)N1CCC[C@H]1C(=O)N[C@H](C(=O)N[C@H](C(=O)NCC(=O)O)[C@@H](C)O)[C@@H](C)O` [JAM-Ap-FITC] (H-NPK(FITC)STRAFSNDDYVLNPTTG-OH; N-terminus and C-terminus assumed), in the series on ICAM-1 [7], the “binding affinity for ICAM-1” value was “very low binding affinity”. Besides, in the series with CD31 + brain microvessel, the “accumulation at luminal side of CD31 + brain microvessel” value is listed as “high accumulation”; the “association with CD45 + cells in brain” value is on record as “not associated with CD45 + cells”; the “nonspecific trapping in ischemic lesion” value is “comparable with labeled control peptide (cp), at the level of threshold”. Besides, the “accumulation in liver and lung microvessels or tissue” value in the series with CD31 + brain microvessel (ip) was “did not detect significant amount”.
